Assays:
[1] = Cytotoxicity against HEK293 cells assessed as reduction in cell viability at 1 uM after 72 hrs by CCK8 assay; type: toxicity, cell-based; conditions: human, hek293, 72 h
[2] = molecular target: T1, ATP-dependent translocase ABCB1 (Homo sapiens, UniProt P08183); assay: Inhibition of human ABCB1 transfected in HEK293 cells assessed as potentiation of doxorubicin-induced cytotoxicity by measuring doxorubicin resistance ratio at 200 nM after 72 hrs by CCK8 assay relative to parental HEK293 cells (reference value: 96); type: cell-based; conditions: hek293, 72 h, 0.2 µM
T1 sequence (P08183 whole entry): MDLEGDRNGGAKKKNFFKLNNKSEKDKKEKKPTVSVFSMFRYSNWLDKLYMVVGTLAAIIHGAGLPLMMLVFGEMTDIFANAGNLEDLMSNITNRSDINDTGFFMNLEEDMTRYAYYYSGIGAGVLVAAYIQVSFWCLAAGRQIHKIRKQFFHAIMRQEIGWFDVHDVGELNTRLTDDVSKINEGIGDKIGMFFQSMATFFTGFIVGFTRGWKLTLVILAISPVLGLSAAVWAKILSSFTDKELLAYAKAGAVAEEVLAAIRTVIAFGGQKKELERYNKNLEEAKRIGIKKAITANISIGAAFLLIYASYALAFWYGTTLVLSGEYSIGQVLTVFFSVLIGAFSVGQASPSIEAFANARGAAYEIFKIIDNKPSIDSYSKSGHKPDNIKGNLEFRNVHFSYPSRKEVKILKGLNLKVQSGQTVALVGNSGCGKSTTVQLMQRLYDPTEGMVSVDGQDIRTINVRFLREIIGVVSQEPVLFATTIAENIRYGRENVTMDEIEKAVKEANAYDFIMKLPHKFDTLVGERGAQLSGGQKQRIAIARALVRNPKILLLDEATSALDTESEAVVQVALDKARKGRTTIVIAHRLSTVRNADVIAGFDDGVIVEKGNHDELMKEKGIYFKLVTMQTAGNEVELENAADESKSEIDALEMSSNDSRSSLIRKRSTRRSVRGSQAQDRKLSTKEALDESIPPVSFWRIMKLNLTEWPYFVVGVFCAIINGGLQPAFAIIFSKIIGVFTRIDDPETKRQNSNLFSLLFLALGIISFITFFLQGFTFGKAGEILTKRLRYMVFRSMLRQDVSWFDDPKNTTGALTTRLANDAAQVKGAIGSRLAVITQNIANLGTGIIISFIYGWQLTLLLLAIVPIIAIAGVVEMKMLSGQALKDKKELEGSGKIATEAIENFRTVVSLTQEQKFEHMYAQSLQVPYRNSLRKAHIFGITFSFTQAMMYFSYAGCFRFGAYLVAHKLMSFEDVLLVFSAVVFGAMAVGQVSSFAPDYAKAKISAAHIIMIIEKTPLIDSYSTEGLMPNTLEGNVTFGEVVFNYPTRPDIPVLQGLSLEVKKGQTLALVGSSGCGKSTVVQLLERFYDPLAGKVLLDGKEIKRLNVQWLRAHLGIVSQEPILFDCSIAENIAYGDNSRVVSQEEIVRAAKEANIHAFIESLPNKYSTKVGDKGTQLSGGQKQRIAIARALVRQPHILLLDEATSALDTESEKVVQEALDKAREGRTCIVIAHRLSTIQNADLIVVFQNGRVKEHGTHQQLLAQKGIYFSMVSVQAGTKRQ

[3] = molecular target: T1, ATP-dependent translocase ABCB1; assay: Inhibition of human ABCB1 transfected in HEK293 cells assessed as potentiation of doxorubicin-induced cytotoxicity by measuring doxorubicin resistance ratio at 500 nM after 72 hrs by CCK8 assay relative to parental HEK293 cells (reference value: 96); type: cell-based; conditions: hek293, 72 h, 0.5 µM
[4] = molecular target: T1, ATP-dependent translocase ABCB1; assay: Inhibition of ABCB1 in human KBV1 cells assessed as potentiation of doxorubicin-induced cytotoxicity at 1 uM after 72 hrs by MTT assay; type: cell-based; conditions: kbv1, 72 h
Outline: (§1)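 The cells were kept in drug-free medium for 7 days. They were seeded at 5000 cells/well, allowed to attach for 24 h at 37 °C, then exposed to graded doxorubicin with or without 50–500 nM test compound or 1 μM tariquidar for a further 72 h. Viability was read by MTT. Results are means of at least three independent experiments.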

[5] = molecular target: T1, ATP-dependent translocase ABCB1; assay: Inhibition of ABCB1 in human NCI-ADR-RES cells assessed as potentiation of doxorubicin-induced cytotoxicity at 1 uM after 72 hrs by MTT assay; type: cell-based; outline: as §1
[6] = molecular target: T1, ATP-dependent translocase ABCB1; assay: Inhibition of ABCB1 in human KBV1 cells assessed as potentiation of doxorubicin-induced cytotoxicity by measuring doxorubicin resistance ratio at 500 nM after 72 hrs by MTT assay relative to parental KB-3-1 cells (reference value: 34); type: cell-based; conditions: kbv1, 72 h, 0.5 µM
Outline: (§2)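 Cells were kept in drug-free DMEM with 10% FCS for 7 days before assay, then plated at 5000 cells/well for 24 h. Drug at various concentrations was added with a nontoxic fixed level of modulator for 72 h, and the read-out was MTT. IC50 came from fitted curves (≥3 experiments). RR = IC50 of the resistant line / IC50 of the parental line.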

[7] = molecular target: T1, ATP-dependent translocase ABCB1; assay: Inhibition of ABCB1 in human KBV1 cells assessed as potentiation of doxorubicin-induced cytotoxicity by measuring doxorubicin resistance ratio at 100 nM after 72 hrs by MTT assay relative to parental KB-3-1 cells (reference value: 34); type: cell-based; conditions: kbv1, 72 h, 0.1 µM; outline: as §2
[8] = molecular target: T1, ATP-dependent translocase ABCB1; assay: Inhibition of ABCB1 in human KBV1 cells assessed as potentiation of doxorubicin-induced cytotoxicity by measuring doxorubicin resistance ratio at 50 nM after 72 hrs by MTT assay relative to parental KB-3-1 cells (reference value: 34); type: cell-based; conditions: kbv1, 72 h, 0.05 µM; outline: as §2
[9] = molecular target: T1, ATP-dependent translocase ABCB1; assay: Inhibition of ABCB1 in human KBV1 cells assessed as potentiation of colchicine-induced cytotoxicity by measuring colchicine resistance ratio at 100 nM after 72 hrs by MTT assay relative to parental KB-3-1 cells (reference value: 55); type: cell-based; conditions: kbv1, 72 h, 0.1 µM; outline: as §2
[10] = molecular target: T1, ATP-dependent translocase ABCB1; assay: Inhibition of ABCB1 in human KBV1 cells assessed as potentiation of vincristine-induced cytotoxicity by measuring vincristine resistance ratio at 500 nM after 72 hrs by MTT assay relative to parental KB-3-1 cells (reference value: 356); type: cell-based; conditions: kbv1, 72 h, 0.5 µM; outline: as §2
[11] = molecular target: T1, ATP-dependent translocase ABCB1; assay: Inhibition of ABCB1 in human KBV1 cells assessed as potentiation of vincristine-induced cytotoxicity by measuring vincristine resistance ratio at 200 nM after 72 hrs by MTT assay relative to parental KB-3-1 cells (reference value: 356); type: cell-based; conditions: kbv1, 72 h, 0.2 µM; outline: as §2
[12] = molecular target: T1, ATP-dependent translocase ABCB1; assay: Inhibition of ABCB1 in human KBV1 cells assessed as potentiation of vincristine-induced cytotoxicity by measuring vincristine resistance ratio at 100 nM after 72 hrs by MTT assay relative to parental KB-3-1 cells (reference value: 356); type: cell-based; conditions: kbv1, 72 h, 0.1 µM; outline: as §2
[13] = molecular target: T1, ATP-dependent translocase ABCB1; assay: Inhibition of ABCB1 in human KBV1 cells assessed as potentiation of vincristine-induced cytotoxicity by measuring vincristine resistance ratio at 50 nM after 72 hrs by MTT assay relative to parental KB-3-1 cells (reference value: 356); type: cell-based; conditions: kbv1, 72 h, 0.05 µM; outline: as §2
[14] = molecular target: T1, ATP-dependent translocase ABCB1; assay: Inhibition of ABCB1 in human NCI-ADR-RES cells assessed as potentiation of doxorubicin-induced cytotoxicity by measuring doxorubicin resistance ratio at 50 nM after 72 hrs by MTT assay relative to parental OVCAR8 cells (reference value: 46); type: cell-based; conditions: ovcar-8, 72 h, 0.05 µM; outline: as §2
[15] = molecular target: T1, ATP-dependent translocase ABCB1; assay: Inhibition of ABCB1 in human NCI-ADR-RES cells assessed as potentiation of colchicine-induced cytotoxicity by measuring colchicine resistance ratio at 500 nM after 72 hrs by MTT assay relative to parental OVCAR8 cells (reference value: 59); type: cell-based; conditions: ovcar-8, 72 h, 0.5 µM; outline: as §2
[16] = molecular target: T1, ATP-dependent translocase ABCB1; assay: Inhibition of ABCB1 in human NCI-ADR-RES cells assessed as potentiation of colchicine-induced cytotoxicity by measuring colchicine resistance ratio at 100 nM after 72 hrs by MTT assay relative to parental OVCAR8 cells (reference value: 59); type: cell-based; conditions: ovcar-8, 72 h, 0.1 µM; outline: as §2
[17] = molecular target: T1, ATP-dependent translocase ABCB1; assay: Inhibition of ABCB1 in human NCI-ADR-RES cells assessed as potentiation of colchicine-induced cytotoxicity by measuring colchicine resistance ratio at 50 nM after 72 hrs by MTT assay relative to parental OVCAR8 cells (reference value: 59); type: cell-based; conditions: ovcar-8, 72 h, 0.05 µM; outline: as §2
KB 3-1 [18] = assay: Induction of apoptosis in human KB-3-1 cells assessed as early apoptotic cells at 1 uM after 48 hrs by Annexin V-FITC/propidium iodide staining based FACS analysis (reference value: 5.1%); type: functional
KB 3-1 [19] = assay: Induction of apoptosis in human KB-3-1 cells assessed as necrotic cells at 1 uM after 48 hrs by Annexin V-FITC/propidium iodide staining based FACS analysis (reference value: 0.7%); type: functional
KB-V1 [20] = assay: Induction of apoptosis in human KBV1 cells assessed as late apoptotic cells at 1 uM after 48 hrs by Annexin V-FITC/propidium iodide staining based FACS analysis (reference value: 7.6%); type: functional
KB-V1 [21] = assay: Induction of apoptosis in human KBV1 cells assessed as necrotic cells at 1 uM after 48 hrs by Annexin V-FITC/propidium iodide staining based FACS analysis (reference value: 1%); type: functional
KB 3-1 [22] = assay: Potentiation of colchicine-induced apoptosis in human KB-3-1 cells assessed as viable cells at 1 uM after 48 hrs by Annexin V-FITC/propidium iodide staining based FACS analysis (reference value: 38.9%); type: functional; conditions: KB 3-1, 48 h, read-out: Activity
[23] = molecular target: T1, ATP-dependent translocase ABCB1; assay: Induction of Vanadate-sensitive ABCB1 (unknown origin) assessed as ATPase activity by measuring concentration required for 50% maximal stimulation by Pgp-glo assay
Outline: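 Vanadate-sensitive ABCB1 ATPase activity was measured with the Pgp-Glo system using […], across 0–1 μM test compound. Points are the mean of at least three independent experiments.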

With COc1ccc2cc1Oc1ccc(cc1)C[C@H]1c3cc(c(OC)cc3CCN1C)Oc1c(OC)c(OC)c(OC)c3c1[C@H](C2)N(C)CC3 [HERNANDEZINE] the Activity [1] was “Non-Toxic”, the Ratio [2] was 8 and the Ratio [3] was 7. For the same compound, the “inhibition (INH)” value [4] was “Active”, the “inhibition (INH)” value [5] was “Active” and the Ratio [6] was 1. The Ratio [7] was 5, the Ratio [8] was 9 and the Ratio [9] was 21. The Ratio [10] was 3, the Ratio [11] was 34 and the Ratio [12] was 169. It also gave a Ratio [13] of 325, a Ratio [14] of 26 and a Ratio [15] of 4. For the same compound, the Ratio [16] was 23, the Ratio [17] was 46 and the Activity (KB 3-1 [18]) was 6.6%. It also gave an Activity (KB 3-1 [19]) of 0.2%, an Activity (KB-V1 [20]) of 6.7% and an Activity (KB-V1 [21]) of 1%. The viability at 1 µM (KB 3-1 [22]) was 37.4%, the Activity ([23]; human) was “Dose-dependent effect” and the EC50 ([23]; read-out: Activity) was 20 nM.

Reference: ChEMBL document CHEMBL3867440, “Hernandezine, a Bisbenzylisoquinoline Alkaloid with Selective Inhibitory Activity against Multidrug-Resistance-Linked ATP-Binding Cassette Drug Transporter ABCB1” (J Nat Prod, 2016)
